For 1 compound, IC50 results are on record in ChEMBL document CHEMBL4052605, “Lissoclibadin 1, a Polysulfur Aromatic Alkaloid from the Indonesian Ascidian Lissoclinum cf. badium, Induces Caspase-Dependent Apoptosis in Human Colon Cancer Cells and Suppresses Tumor Growth in Nude Mice” (J Nat Prod, 2017).

One experiment has as its system HeLa S3. Nature of the experiment: Antiproliferative activity against human HeLaS3 cells after 24 hrs by WST-1 assay. Format: functional, cell-based. Conditions: HeLa S3, 24 h. A digest of the protocol:
(§1)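 WST-1 viability assay. Cells seeded at 5 × 10^3 per well and grown 24 h, then given lissoclibadins at 0.1−40 μM (etoposide 1.0−100 μM) in triplicate for 24 h. WST-1 added and absorbance read 4 h later at 450 nm, background subtracted at 650 nm. Viability expressed as % of control; IC50 taken as 50% inhibition of viability. Three experiments, mean ± SD.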
(Formazan colour is commonly taken as a measure of viable cells.)

The next experiment has as its system HCT-15. Nature of the experiment: Antiproliferative activity against human HCT15 cells after 24 hrs by WST-1 assay. Format: functional, cell-based. Conditions: HCT-15, 24 h. In a few lines:
as §1

What is called IC50 is the point on the concentration scale where inhibition reaches its midpoint. Low readings indicate higher potency, high ones lower potency. Consider `COc1cc(CCN(C)C)c2sc3c(O)c(OC)cc(CCN(C)C)c3ssc2c1O` [LISSOCLIBADIN 4], for which the figures for the IC50 in the experiment with HeLa S3 and in the experiment with HCT-15 were 17.8 µM and 17.2 µM, respectively.
